Test results taken from ChEMBL document CHEMBL1122247, “2-(6-carboxyhexyl)cyclopentanone hexylhydrazone. A potent and time-dependent inhibitor of platelet aggregation” (1983).

Assays:
[1] = Tested for effect of plasma containing platelets (PRP) against arachidonic acid (500 uM) at 100 uM concentration; assay type: functional, Homo sapiens
Summary of the method: (§1)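 Human platelet-rich plasma was pretreated 1 min with 25–100 μM agent, then challenged with arachidonic acid (500 μM) or U46619 (1 μM). Aggregation was followed turbidimetrically (Born) at 37 °C. Percent inhibition versus vehicle controls was read 3 min after agonist. Results are mean ± SEM from at least three separate blood donors.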

[2] = Tested for effect of plasma containing platelets (PRP) against arachidonic acid (500 uM) at 50 uM concentration; assay type: functional, Homo sapiens; summary of the method: as §1
[3] = Tested for effect of plasma containing platelets (PRP) against arachidonic acid (500 uM) at 25 uM concentration; assay type: functional, Homo sapiens; summary of the method: as §1
[4] = Tested for effect of plasma containing platelets (PRP) against U-46,619 (1 uM) at 50 uM concentration; assay type: functional, Homo sapiens; summary of the method: as §1
[5] = Tested for effect of plasma containing platelets (PRP) against U-46,619 (1 uM) at 100 uM concentration; assay type: functional, Homo sapiens; summary of the method: as §1
[6] = Tested for effect of plasma containing platelets (PRP) against U-46,619 (1 uM) at 25 uM concentration; assay type: functional, Homo sapiens; summary of the method: as §1
[7] = Tested for effect of plasma containing platelets (PRP) against arachidonic acid at 1 uM concentration; assay type: functional; details: Homo sapiens
[8] = Tested for effect of plasma containing platelets (PRP) against platelet free plasma at 500 uM concentration; assay type: functional; details: Homo sapiens
Summary of the method: (§2)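 Hydrazone in ethanol was added to platelet-free plasma (100 μM final) and stirred. At 10-min intervals up to 1 h, aliquots were transferred to PRP (1 μM final). Aggregation to 500 μM arachidonic acid was then measured turbidimetrically at 37 °C. Controls had hydrazone added directly to PRP; seven donors.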

[9] = Tested for effect of […] against PGH-2 at 100 uM concentration; assay type: functional; details: Homo sapiens, Plasma
[10] = Time to complete inhibition of arachidonic acid (500 uM)-induced aggregation in platelet-rich plasma (PRP); details: Homo sapiens
[11] = Tested for effect of plasma containing platelets (PRP) against arachidonic acid at 0.1 uM concentration; assay type: functional; details: Homo sapiens
[12] = Tested for effect of plasma containing platelets (PRP) against PGH-2 at 0.6 uM concentration; assay type: functional; details: Homo sapiens
[13] = Tested for effect of plasma containing platelets (PRP) against U-46,619 at 100 uM concentration; assay type: functional; details: Homo sapiens
Summary of the method: (§3)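 In human PRP, 100 μM hydrazone was tested against aggregation induced by U46619 (1–3 μM) or ADP (5 μM). Aggregation was measured by the Born turbidimetric method at 37 °C over 3 min. Reagents were added as 10-μL aliquots per mL of PRP. Percent inhibition is averaged over nine donors.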

[14] = Tested for effect of plasma containing platelets (PRP) against platelet free plasma at 1 uM concentration; assay type: functional; details: Homo sapiens; summary of the method: as §2
[15] = Tested for effect of plasma containing platelets (PRP) against ADP at 100 uM concentration; assay type: functional; details: Homo sapiens; summary of the method: as §3

Structure (SMILES)	Inhibition [1] [%]	Inhibition [2] [%]	Inhibition [3] [%]	Inhibition [4] [%]	Inhibition [5] [%]	Inhibition [6] [%]	inhibition at 1 µM [7] [%]	inhibition at 500 µM [8] [%]	inhibition at 100 µM [9] [%]	time to complete inhibition at 500 µM [10] [min]	inhibition at 0.1 µM [11] [%]	inhibition at 0.6 µM [12] [%]	inhibition at 100 µM [13] [%]	inhibition at 1 µM [14] [%]	inhibition at 100 µM [15] [%]
CCCCCC(=O)N/N=C1\CCCC1CCCCCCC(=O)O (stereo not drawn)	98	17	8	6	30										
CCCCCCCN[C@H]1CCC[C@@H]1CCCCCCC(=O)O (relative stereo)		100	100	98		76									
CCCCCCN/N=C1\CCCC1CCCCCCC(=O)O (stereo not drawn)							99	100	89	27	44	6	4	29	6
